Measurements reported in ChEMBL document CHEMBL5712091, “Role of the GLUT1 Glucose Transporter in Postnatal CNS Angiogenesis and Blood-Brain Barrier Integrity” (Circ Res, 2020).
Each block holds one compound with its values, some of them ahead of it. Calls of active or inactive are those of the source. The calls are words filed in the database; no cut-off is given here.

Key:
BEND3 [1] = assay: Inhibition of GLUT in mouse BEND3 cells assessed as decrease of [14C]-3-O-methylglucose transport at 20 micromol/L after 2 hrs by glucose transport assay; format: cell-based; details: dose 20.0 µmol/L
Method in brief: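 bEND3 cells were treated with inhibitor or DMSO vehicle for 24 hrs, then held in serum-free DMEM for 2 hrs at 37°C with inhibitor or vehicle and washed. Uptake ran 30 min in DPBS with 20 mM 3-O-methylglucose plus 1 µCi/ml 14C-3MG, still with inhibitor. It was stopped with ice-cold 50 mM glucose in PBS, cells lysed in 0.1 N NaOH, and counted by LSC; triplicate.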

BEND3 [2] = assay: Inhibition of GLUT in mouse BEND3 cells assessed as decrease in cell proliferation at 20 micromol/L; format: cell-based; details: dose 20.0 µmol/L
BEND3 [3] = assay: Inhibition of GLUT in mouse BEND3 cells assessed as decrease in cell migration at 20 micromol/L; format: cell-based; details: dose 20.0 µmol/L
[4] = target: T1, Solute carrier family 2, facilitated glucose transporter member 1 (Mus musculus) (UniProt P17809); assay: Inhibition of GLUT1 in mouse BEND3 cells assessed as decrease in [14C]-3-O-methylglucose transport after 2 hrs by glucose transport assay; format: cell-based
T1 sequence (whole entry): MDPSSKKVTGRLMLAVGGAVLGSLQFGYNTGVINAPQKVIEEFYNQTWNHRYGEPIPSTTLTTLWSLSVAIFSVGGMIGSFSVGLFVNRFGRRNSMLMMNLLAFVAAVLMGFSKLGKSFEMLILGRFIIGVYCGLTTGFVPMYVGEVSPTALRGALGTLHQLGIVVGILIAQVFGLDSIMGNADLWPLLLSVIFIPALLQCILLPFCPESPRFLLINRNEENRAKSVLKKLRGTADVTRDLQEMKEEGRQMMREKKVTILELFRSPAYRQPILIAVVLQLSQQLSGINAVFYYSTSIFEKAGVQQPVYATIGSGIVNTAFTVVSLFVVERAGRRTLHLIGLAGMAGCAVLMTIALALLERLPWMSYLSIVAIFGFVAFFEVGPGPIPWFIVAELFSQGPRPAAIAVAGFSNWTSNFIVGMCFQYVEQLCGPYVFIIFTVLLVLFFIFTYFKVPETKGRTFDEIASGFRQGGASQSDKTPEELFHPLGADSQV
Method in brief: (§1)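 Cells pre-held 2 hrs at 37°C in serum-free DMEM with inhibitor or DMSO vehicle, DPBS-washed, then given 20 mM 3-O-methylglucose carrying 1 µCi/ml [14C]-3MG in DPBS plus inhibitor for 30 min uptake. Stopped and washed with ice-cold 50 mM glucose in PBS, lysed in 0.1 N NaOH, counted by liquid scintillation. Triplicate measurements.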

[5] = target: T1, Solute carrier family 2, facilitated glucose transporter member 1 (Mus musculus); assay: Inhibition of GLUT1 in mouse BEND3 cells assessed as complete inhibition of [14C]-3-O-methylglucose transport at 20 nmol/L after 2 hrs by glucose transport assay; format: cell-based; method in brief: as §1
[6] = target: T1, Solute carrier family 2, facilitated glucose transporter member 1 (Mus musculus); assay: Inhibition of GLUT1 in mouse BEND3 cells assessed as decrease in glycolysis at 20 nmol/L relative to cytochalasin B; format: cell-based; details: time 2.0 hrs
Method in brief: (§2)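 Glycolytic flux read as 3H2O release: cells kept 2 hrs in culture medium containing D-[5-3H]-glucose at 0.4 µCi/ml final. Supernatant sealed in glass vials, 3H2O captured over 48 h at 37°C on water-soaked paper in hanging wells, then counted by scintillation. Inhibitor exposure 24 hrs from the day after seeding.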

[7] = target: T2, Solute carrier family 2, facilitated glucose transporter member 1 (Homo sapiens) (UniProt P11166); assay: Inhibition of GLUT1 in human brain microvascular endothelial cells assessed as decrease in glycolysis at 20 nmol/L; details: Endothelial cell; method in brief: as §2
T2 sequence (whole entry): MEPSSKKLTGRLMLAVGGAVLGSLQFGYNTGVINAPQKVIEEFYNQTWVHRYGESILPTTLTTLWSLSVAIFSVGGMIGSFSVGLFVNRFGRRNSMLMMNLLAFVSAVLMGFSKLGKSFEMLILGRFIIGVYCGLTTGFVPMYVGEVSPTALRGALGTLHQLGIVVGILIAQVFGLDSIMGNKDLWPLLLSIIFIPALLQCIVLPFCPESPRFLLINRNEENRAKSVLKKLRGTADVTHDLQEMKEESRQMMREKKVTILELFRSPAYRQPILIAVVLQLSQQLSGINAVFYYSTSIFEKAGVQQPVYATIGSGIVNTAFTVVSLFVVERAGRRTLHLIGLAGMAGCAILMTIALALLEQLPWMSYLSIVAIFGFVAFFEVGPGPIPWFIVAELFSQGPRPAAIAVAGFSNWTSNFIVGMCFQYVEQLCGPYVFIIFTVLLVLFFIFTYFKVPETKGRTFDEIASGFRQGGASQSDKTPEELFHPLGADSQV

[8] = target: T2, Solute carrier family 2, facilitated glucose transporter member 1 (Homo sapiens); assay: Inhibition of GLUT1 in human retinal microvascular endothelial cells assessed as decrease in glycolysis at 20 nmol/L; format: cell-based; details: Endothelial cell, time 2.0 hrs; method in brief: as §2
[9] = target: T1, Solute carrier family 2, facilitated glucose transporter member 1 (Mus musculus); assay: Inhibition of GLUT1 in mouse BEND3 cells assessed as reduction in glycolytic metabolite at 20 nmol/L; format: cell-based
[10] = target: T1, Solute carrier family 2, facilitated glucose transporter member 1 (Mus musculus); assay: Inhibition of GLUT1 in mouse BEND3 cells assessed as increase in AMP/ATP ratio at 20 nmol/L; format: cell-based
[11] = target: T1, Solute carrier family 2, facilitated glucose transporter member 1 (Mus musculus); assay: Inhibition of GLUT1 in mouse BEND3 cells assessed as activation of AMPK at 20 nmol/L by Western blot analysis; format: cell-based
Method in brief: (§3)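 bEND3 lysed in Laemmli buffer, denatured 5 min at 95°C, and 15 µg protein run on 4-20% gels and transferred to PVDF. Probed overnight in 5% milk/TBST with antibodies to phospho-AMPKα (Thr172), AMPKα, p53 and p21, with β-actin.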

[12] = target: T1, Solute carrier family 2, facilitated glucose transporter member 1 (Mus musculus); assay: Inhibition of GLUT1 in mouse BEND3 cells assessed as reduced phosphorylation of mTORC1 at 20 nmol/L by Western blot analysis; format: cell-based
[13] = target: T1, Solute carrier family 2, facilitated glucose transporter member 1 (Mus musculus); assay: Inhibition of GLUT1 in mouse BEND3 cells assessed as reduced phosphorylation of S6K1 at 20 nmol/L by Western blot analysis; format: cell-based
[14] = target: T1, Solute carrier family 2, facilitated glucose transporter member 1 (Mus musculus); assay: Inhibition of GLUT1 in mouse BEND3 cells assessed as reduced phosphorylation of RPS6 at 20 nmol/L by Western blot analysis; format: cell-based
[15] = target: T1, Solute carrier family 2, facilitated glucose transporter member 1 (Mus musculus); assay: Inhibition of GLUT1 in mouse BEND3 cells assessed as increase in p53/p21 ratio at 20 nmol/L by Western blot analysis; format: cell-based; method in brief: as §3
[16] = target: T2, Solute carrier family 2, facilitated glucose transporter member 1 (Homo sapiens); assay: Inhibition of GLUT1 in HUVEC assessed as decrease in glycolysis; format: cell-based; method in brief: as §2
[17] = target: T2, Solute carrier family 2, facilitated glucose transporter member 1 (Homo sapiens); assay: Inhibition of GLUT1 in HUVEC assessed as decrease in glucose transport; format: cell-based; method in brief: as §1
[18] = target: T1, Solute carrier family 2, facilitated glucose transporter member 1 (Mus musculus); assay: Inhibition of GLUT1 in mouse primary endothelial cells assessed as decrease in glucose transport; format: cell-based; details: Endothelial cell
[19] = target: T1, Solute carrier family 2, facilitated glucose transporter member 1 (Mus musculus); assay: Inhibition of GLUT1 in mouse primary endothelial cells assessed as decrease in glycolysis; format: cell-based; details: Endothelial cell; method in brief: as §2
[20] = target: T1, Solute carrier family 2, facilitated glucose transporter member 1 (Mus musculus); assay: Inhibition of GLUT1 in mouse BEND3 cells assessed as decrease in cell proliferation at 20 nmol/L; format: cell-based
Method in brief: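 Proliferation measured after 24 hrs of inhibitor as [6-3H]-thymidine incorporation: 2 hrs with 1 µCi/ml final in culture medium, ethanol fixation 15 min at 4°C, 10% TCA precipitation, 0.1 N NaOH lysis, and scintillation counting.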

[21] = target: T1, Solute carrier family 2, facilitated glucose transporter member 1 (Mus musculus); assay: Inhibition of GLUT1 in mouse BEND3 cells assessed as slight decrease in cell migration at 20 nmol/L by scratch wound assay; format: cell-based
Method in brief: (§4)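 Confluent monolayers, pre-treated 24 hrs with inhibitor or 1 µg/ml mitomycin C where indicated, scratched with a pipette tip and imaged (T0). Then incubated in EGM2 and fixed with 4% PFA when control closure was near complete. Gap areas measured; closure % = (1 − Tx gap/T0 gap) × 100.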

[22] = target: T1, Solute carrier family 2, facilitated glucose transporter member 1 (Mus musculus); assay: Inhibition of GLUT1 in mouse BEND3 cells assessed as cell migration at 20 nmol/L by scratch wound assay in presence of mitomycin C; format: cell-based; method in brief: as §4
[23] = target: T2, Solute carrier family 2, facilitated glucose transporter member 1 (Homo sapiens); assay: Inhibition of GLUT1 in human brain microvascular endothelial cells assessed as decrease in sprouting angiogenesis; details: Endothelial cell, dose 20.0 nmol/L
Method in brief: (§5)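 Spheroids of 1000 ECs per 25 µl hanging drop formed overnight in 20% methylcellulose/EGM2, then embedded in 5 mg/ml fibrinogen gel in EGM2 with or without inhibitor and/or 1 µg/ml mitomycin C. Same medium overlaid on gel. Fixed with 4% PFA after 24 hrs and photographed.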

[24] = target: T2, Solute carrier family 2, facilitated glucose transporter member 1 (Homo sapiens); assay: Inhibition of GLUT1 in human retinal microvascular endothelial cells assessed as decrease in sprouting angiogenesis; format: cell-based; details: Endothelial cell; method in brief: as §5
[25] = target: T2, Solute carrier family 2, facilitated glucose transporter member 1 (Homo sapiens); assay: Inhibition of GLUT1 in HUVEC assessed as decrease in sprouting angiogenesis at 40 nmol/L; format: cell-based; method in brief: as §5
[26] = target: T2, Solute carrier family 2, facilitated glucose transporter member 1 (Homo sapiens); assay: Inhibition of GLUT1 in HUVEC assessed as sprouting angiogenesis at 40 nmol/L in presence of mitomycin C; format: cell-based; method in brief: as §5

Structure (SMILES): C=C1[C@@H](C)[C@H]2[C@H](Cc3ccccc3)NC(=O)[C@]23OC(=O)/C=C/[C@H](O)CCC[C@@H](C)C/C=C/[C@H]3[C@@H]1O
- inhibition (BEND3 [1]): Active
- inhibition (BEND3 [2]): Active
- inhibition (BEND3 [3]): Active

- inhibition [4]: Active
- inhibition [5]: Active
- inhibition [6]: Active
- inhibition [7]: Active
- inhibition [8]: Active
- inhibition [9]: Active
- inhibition [10]: Active
- inhibition [11]: Active
- inhibition [12]: Active
- inhibition [13]: Active
- inhibition [14]: Active
- inhibition [15]: Active
- inhibition [16]: Active
- inhibition [17]: Active
- inhibition [18]: Active
- inhibition [19]: Active
- inhibition [20]: 40%
- inhibition [21]: Active
- inhibition [22]: inactive
- inhibition [23]: Active
- inhibition [24]: Active
- inhibition [25]: Active
- inhibition [26]: inactive
Structure (SMILES): Cc1c(NC(=O)c2cc(C(N)=O)nc3cc(F)ccc23)c(C(F)(F)F)nn1Cc1ccc(C#N)cc1
